Test results reported in ChEMBL document CHEMBL3585252, “Selaginellin and biflavonoids as protein tyrosine phosphatase 1B inhibitors from Selaginella tamariscina and their glucose uptake stimulatory effects” (Bioorg Med Chem, 2015).

Tests used:
[1] = target: T1, Tyrosine-protein phosphatase non-receptor type 1 (Mus musculus) (UniProt P35821); assay: Inhibition of PTP1B in mouse 3T3L1 cells assessed as stimulation of 2-NBDG uptake preincubated for 24 hrs followed by 2-NBDG addition measured after 30 mins by fluorescence reader analysis; format: cell-based; details: 3T3-L1
T1 sequence (whole entry): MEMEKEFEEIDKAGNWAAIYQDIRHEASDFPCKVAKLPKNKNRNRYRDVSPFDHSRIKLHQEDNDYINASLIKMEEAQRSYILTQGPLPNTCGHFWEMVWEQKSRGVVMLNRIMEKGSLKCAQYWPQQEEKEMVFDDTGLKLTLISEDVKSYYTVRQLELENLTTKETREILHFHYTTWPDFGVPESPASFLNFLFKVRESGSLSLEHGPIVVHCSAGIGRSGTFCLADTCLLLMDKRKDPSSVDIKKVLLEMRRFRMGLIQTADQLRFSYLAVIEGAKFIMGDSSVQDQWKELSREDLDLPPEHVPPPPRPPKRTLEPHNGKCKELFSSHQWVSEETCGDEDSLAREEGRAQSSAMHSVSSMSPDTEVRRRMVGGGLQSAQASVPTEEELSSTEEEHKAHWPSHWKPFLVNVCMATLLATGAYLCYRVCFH
How it was run: (§1)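 3T3-L1 preadipocytes were grown to confluence and differentiated for 8 days (days 0–8). Mature adipocytes were treated with compound at 5 and 10 µM, or with insulin at 100 nM; DMSO was the vehicle control. 2-NBDG was then added for 30 min. Uptake is expressed as fold induction over the DMSO control.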

[2] = target: T1, Tyrosine-protein phosphatase non-receptor type 1 (Mus musculus); assay: Inhibition of PTP1B in mouse 3T3L1 cells assessed as stimulation of 2-NBDG uptake at 10 uM preincubated for 24 hrs followed by 2-NBDG addition measured after 30 mins by fluorescence reader analysis relative to control; format: cell-based; details: 3T3-L1; how it was run: as §1
[3] = Cytotoxicity against mouse 3T3L1 cells assessed as inhibition of cell viability at 5 to 10 uM after 48 hrs by MTT assay; format: cell-based; details: 3t3-l1, 48 h
How it was run: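 Differentiated 3T3-L1 adipocytes were exposed to compound at 5 and 10 µM without 2-NBDG. Viability was read by MTT assay.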

[4] = target: T2, Tyrosine-protein phosphatase non-receptor type 1 (Homo sapiens) (UniProt P18031); assay: (§2) Inhibition of human recombinant PTP1B using p-NPP as substrate preincubated for 10 mins followed by substrate addition measured after 20 mins by microplate reader analysis
T2 sequence (whole entry): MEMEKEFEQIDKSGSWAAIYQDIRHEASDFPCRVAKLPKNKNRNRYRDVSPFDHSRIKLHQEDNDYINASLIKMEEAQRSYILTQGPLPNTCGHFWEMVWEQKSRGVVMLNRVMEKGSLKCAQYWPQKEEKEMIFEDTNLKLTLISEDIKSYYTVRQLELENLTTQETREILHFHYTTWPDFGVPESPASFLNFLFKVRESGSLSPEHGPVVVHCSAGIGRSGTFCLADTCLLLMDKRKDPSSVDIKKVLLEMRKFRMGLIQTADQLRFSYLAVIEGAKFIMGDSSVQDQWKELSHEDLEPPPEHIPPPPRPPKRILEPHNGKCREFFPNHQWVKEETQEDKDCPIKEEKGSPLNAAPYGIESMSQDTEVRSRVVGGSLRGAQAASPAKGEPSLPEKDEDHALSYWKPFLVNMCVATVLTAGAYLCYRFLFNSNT
How it was run: (§3)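 Enzyme inhibition was tested at graded concentrations. IC50 was obtained by regression analysis and reported as mean ± SD of three replicates.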

[5] = target: T3, Tyrosine-protein phosphatase non-receptor type 1 (Homo sapiens, UniProt P18031); assay: as §2; how it was run: as §3
T3 sequence (P18031 whole entry): T2 sequence (whole entry)

[6] = target: T3, Tyrosine-protein phosphatase non-receptor type 1; assay: Mixed-competitive inhibition of human recombinant PTP1B using p-NPP as substrate preincubated for 10 mins followed by substrate addition measured after 20 mins by Lineweaver-Burk/Dixon plot analysis
How it was run: (§4)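 Kinetic mode and Ki came from Lineweaver–Burk and Dixon plots of initial velocity at several substrate and inhibitor concentrations. Ki was read as the negative x-axis value where three Dixon lines intersect. Data are the mean reciprocal initial velocity, n = 3 replicates per substrate concentration.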

[7] = target: T3, Tyrosine-protein phosphatase non-receptor type 1; assay: Uncompetitive inhibition of human recombinant PTP1B using p-NPP as substrate preincubated for 10 mins followed by substrate addition measured after 20 mins by Lineweaver-Burk/Dixon plot analysis; how it was run: as §4
[8] = target: T3, Tyrosine-protein phosphatase non-receptor type 1; assay: Competitive inhibition of human recombinant PTP1B using p-NPP as substrate preincubated for 10 mins followed by substrate addition measured after 20 mins by Lineweaver-Burk/Dixon plot analysis; how it was run: as §4

SMILES | inhibition [1] | fold change (FC) [2] | Activity [3] | inhibition [4] | IC50 [5] [µM] | Ki [6] [µM] | Ki [7] [µM] | Ki [8] [µM]
O=c1c(-c2c(O)cc(O)c3c(=O)cc(-c4ccc(O)cc4)oc23)c(-c2ccc(O)cc2)oc2cc(O)cc(O)c12 | Dose-dependent effect | 1.44 | Non-toxic | Dose-dependent effect | 4.5 | 4.6 | – | –
O=c1cc(-c2ccc(O)c(-c3c(-c4ccc(O)cc4)oc4cc(O)cc(O)c4c3=O)c2)oc2cc(O)cc(O)c12 [TAIWANIAFLAVONE] | Dose-dependent effect | 1.47 | Non-toxic | Dose-dependent effect | 5.4 | 4.5 | – | –
O=c1cc(-c2ccc(O)c(-c3c(O)cc(O)c4c(=O)cc(-c5ccc(O)cc5)oc34)c2)oc2cc(O)cc(O)c12 [AMENTOFLAVONE] | Dose-dependent effect | – | Non-toxic | Dose-dependent effect | 7.4 | 7.8 | – | –
O=C1C[C@@H](c2cc(-c3c(O)ccc4c(=O)cc(-c5ccc(O)cc5)oc34)c(O)cc2O)Oc2cc(O)cc(O)c21 | Dose-dependent effect | – | Non-toxic | Dose-dependent effect | 9.8 | – | 10.4 | –
O=c1cc(-c2ccc(O)cc2)oc2c(-c3c(O)cc(O)c4c(=O)cc(-c5ccc(O)cc5)oc34)c(O)cc(O)c12 [CUPRESSUFLAVONE] | Dose-dependent effect | – | Non-toxic | Dose-dependent effect | 9.6 | – | – | 10.7
O=c1cc(-c2ccc(O)c(-c3c(O)cc4oc(-c5ccc(O)cc5)cc(=O)c4c3O)c2)oc2cc(O)cc(O)c12 [ROBUSTAFLAVONE] | Dose-dependent effect | – | Non-toxic | Dose-dependent effect | 6.2 | 6.8 | – | –
O=C(O)c1c(-c2ccc(O)cc2)ccc(CO)c1C#Cc1ccc(O)cc1 | Dose-dependent effect | 1.24 | Non-toxic | Dose-dependent effect | 13.2 | 14.5 | – | –
